{"source": "ChEMBL document CHEMBL5107944", "about": "“Rational design of selective inhibitors of PARP4” (RSC Med Chem, 2021)", "key": {"[1]": {"target": "Protein mono-ADP-ribosyltransferase PARP4 (Homo sapiens, UniProt Q9UKK3)", "sequence (Q9UKK3 whole entry, the tested form may be a part)": "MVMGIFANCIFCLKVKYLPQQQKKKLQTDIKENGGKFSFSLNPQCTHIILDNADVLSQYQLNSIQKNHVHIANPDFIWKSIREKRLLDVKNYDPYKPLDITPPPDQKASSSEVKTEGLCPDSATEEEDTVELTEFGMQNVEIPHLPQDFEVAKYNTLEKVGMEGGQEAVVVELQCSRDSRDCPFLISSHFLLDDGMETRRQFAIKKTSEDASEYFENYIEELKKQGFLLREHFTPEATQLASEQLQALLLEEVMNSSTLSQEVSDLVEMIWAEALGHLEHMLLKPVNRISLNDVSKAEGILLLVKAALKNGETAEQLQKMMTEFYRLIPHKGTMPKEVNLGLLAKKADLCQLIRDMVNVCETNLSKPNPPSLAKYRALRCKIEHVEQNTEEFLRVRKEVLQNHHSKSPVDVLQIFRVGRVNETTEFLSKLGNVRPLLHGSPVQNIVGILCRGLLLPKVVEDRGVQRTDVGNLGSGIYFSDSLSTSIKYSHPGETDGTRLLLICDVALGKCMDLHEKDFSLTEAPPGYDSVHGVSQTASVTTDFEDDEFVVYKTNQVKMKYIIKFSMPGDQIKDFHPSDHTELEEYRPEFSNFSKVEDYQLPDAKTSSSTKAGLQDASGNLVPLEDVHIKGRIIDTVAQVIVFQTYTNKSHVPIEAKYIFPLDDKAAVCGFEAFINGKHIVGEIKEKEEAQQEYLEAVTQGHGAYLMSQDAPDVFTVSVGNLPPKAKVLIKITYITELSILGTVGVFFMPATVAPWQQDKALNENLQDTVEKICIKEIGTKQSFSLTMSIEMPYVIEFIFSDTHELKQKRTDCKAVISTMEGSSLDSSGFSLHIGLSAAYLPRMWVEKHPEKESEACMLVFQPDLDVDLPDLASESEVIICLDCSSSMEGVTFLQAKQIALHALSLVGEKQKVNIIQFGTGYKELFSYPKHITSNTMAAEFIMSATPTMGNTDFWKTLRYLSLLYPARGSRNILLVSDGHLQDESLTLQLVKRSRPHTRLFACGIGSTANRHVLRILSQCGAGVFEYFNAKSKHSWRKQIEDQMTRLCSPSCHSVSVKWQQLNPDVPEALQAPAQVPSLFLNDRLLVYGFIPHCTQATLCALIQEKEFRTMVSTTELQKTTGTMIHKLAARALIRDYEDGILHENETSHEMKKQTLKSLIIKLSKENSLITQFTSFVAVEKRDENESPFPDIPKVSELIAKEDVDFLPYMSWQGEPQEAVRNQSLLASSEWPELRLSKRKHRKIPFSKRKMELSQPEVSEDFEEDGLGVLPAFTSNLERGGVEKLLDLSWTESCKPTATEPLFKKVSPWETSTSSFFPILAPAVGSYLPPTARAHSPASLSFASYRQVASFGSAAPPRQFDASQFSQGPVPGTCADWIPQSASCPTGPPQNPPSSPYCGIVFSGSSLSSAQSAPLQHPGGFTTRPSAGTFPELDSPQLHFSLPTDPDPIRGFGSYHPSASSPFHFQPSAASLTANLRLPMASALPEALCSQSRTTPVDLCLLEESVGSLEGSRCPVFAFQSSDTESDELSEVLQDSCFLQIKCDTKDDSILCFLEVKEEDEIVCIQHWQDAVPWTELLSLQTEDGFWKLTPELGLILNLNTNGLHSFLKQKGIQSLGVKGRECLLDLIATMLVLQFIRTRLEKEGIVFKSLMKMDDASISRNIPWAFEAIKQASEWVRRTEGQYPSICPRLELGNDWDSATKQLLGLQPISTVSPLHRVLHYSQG", "experiment": "Inhibition of N-terminal His-tagged recombinant human PARP4 brct-catalytic domain (369 to 573 residues) expressed in Escherichia coli BL21 (DE3) preincubated with 6-a-NAD+ for 5 to 10 mins followed by enzyme addition and measured after 60 mins using NAD+ as substrate byHRP based chemiluminescence assay", "in_short": "(§1)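 Plate-based PASTA assay. His6-SRPK2 is captured on nickel-coated wells as the ADP-ribosylation substrate in HEPES pH 7.5 buffer with NaCl, MgCl2 and TCEP. Recombinant PARP is added at 4–400 nM (2×). Inhibitor (0–200 μM) is premixed with 200 μM 6-a-NAD+ (2×) and reacted 60 min at 30 °C. Incorporated label is click-conjugated to biotin-azide and detected with streptavidin-HRP by chemifluorescence (ex 570/em 600). IC50 is the mean of ≥3 independent assays.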"}, "[2]": {"target": "Poly [ADP-ribose] polymerase 1 (Homo sapiens, UniProt P09874)", "sequence (P09874 whole entry)": "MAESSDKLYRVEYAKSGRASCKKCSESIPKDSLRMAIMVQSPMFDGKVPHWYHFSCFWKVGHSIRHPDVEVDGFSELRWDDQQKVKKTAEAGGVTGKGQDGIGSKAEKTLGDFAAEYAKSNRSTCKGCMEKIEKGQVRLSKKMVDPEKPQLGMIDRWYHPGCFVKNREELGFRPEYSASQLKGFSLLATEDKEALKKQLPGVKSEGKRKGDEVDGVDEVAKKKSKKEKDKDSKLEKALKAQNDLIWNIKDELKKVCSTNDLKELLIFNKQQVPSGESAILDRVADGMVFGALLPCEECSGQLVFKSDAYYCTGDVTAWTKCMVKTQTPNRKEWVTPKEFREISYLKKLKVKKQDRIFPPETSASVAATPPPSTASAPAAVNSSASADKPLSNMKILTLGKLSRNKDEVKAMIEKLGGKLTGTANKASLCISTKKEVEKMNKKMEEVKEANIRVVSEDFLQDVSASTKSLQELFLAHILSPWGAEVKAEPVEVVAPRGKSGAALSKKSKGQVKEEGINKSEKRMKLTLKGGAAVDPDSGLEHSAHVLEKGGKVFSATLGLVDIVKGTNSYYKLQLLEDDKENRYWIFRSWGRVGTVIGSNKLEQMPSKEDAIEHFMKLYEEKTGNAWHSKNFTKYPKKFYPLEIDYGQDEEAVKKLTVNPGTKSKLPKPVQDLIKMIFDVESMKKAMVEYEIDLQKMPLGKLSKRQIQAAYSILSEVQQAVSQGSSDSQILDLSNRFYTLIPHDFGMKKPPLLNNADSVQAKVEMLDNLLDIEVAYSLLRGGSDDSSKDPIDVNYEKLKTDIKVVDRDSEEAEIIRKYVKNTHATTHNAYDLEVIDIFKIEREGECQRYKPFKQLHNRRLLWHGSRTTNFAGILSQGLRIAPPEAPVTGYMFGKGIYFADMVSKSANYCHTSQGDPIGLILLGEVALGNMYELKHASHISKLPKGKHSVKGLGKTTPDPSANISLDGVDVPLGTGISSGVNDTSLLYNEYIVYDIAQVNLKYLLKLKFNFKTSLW", "experiment": "Inhibition of N-terminal His-tagged full length human PARP1 expressed in Escherichia coli BL21 (DE3) preincubated with 6-a-NAD+ for 5 to 10 mins followed by enzyme addition and measured after 60 mins using NAD+ as substrate byHRP based chemiluminescence assay", "in_short": "as §1"}, "[3]": {"target": "Poly [ADP-ribose] polymerase 2 (Homo sapiens, UniProt Q9UGN5)", "sequence (Q9UGN5 whole entry)": "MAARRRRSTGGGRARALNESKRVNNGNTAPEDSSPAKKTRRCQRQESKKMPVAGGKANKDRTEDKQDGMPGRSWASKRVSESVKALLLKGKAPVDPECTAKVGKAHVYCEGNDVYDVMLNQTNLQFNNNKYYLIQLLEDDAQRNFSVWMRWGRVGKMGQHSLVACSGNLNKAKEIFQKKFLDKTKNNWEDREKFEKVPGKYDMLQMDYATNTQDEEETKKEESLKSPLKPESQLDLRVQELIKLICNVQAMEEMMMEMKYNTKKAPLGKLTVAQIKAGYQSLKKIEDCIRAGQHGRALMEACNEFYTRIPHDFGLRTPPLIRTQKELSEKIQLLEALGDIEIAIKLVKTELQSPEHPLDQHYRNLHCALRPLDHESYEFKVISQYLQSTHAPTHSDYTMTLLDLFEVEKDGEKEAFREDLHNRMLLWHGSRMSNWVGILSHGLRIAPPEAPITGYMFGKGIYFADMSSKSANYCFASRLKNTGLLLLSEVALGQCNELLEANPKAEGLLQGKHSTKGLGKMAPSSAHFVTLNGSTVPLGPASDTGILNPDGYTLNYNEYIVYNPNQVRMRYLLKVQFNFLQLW", "experiment": "Inhibition of N-terminal His-tagged full length human PARP2 expressed in Escherichia coli BL21 (DE3) preincubated with 6-a-NAD+ for 5 to 10 mins followed by enzyme addition and measured after 60 mins using NAD+ as substrate byHRP based chemiluminescence assay", "in_short": "as §1"}, "[4]": {"target": "T1, Protein mono-ADP-ribosyltransferase PARP11 (Homo sapiens, UniProt Q9NR21)", "T1 sequence (Q9NR21 whole entry)": "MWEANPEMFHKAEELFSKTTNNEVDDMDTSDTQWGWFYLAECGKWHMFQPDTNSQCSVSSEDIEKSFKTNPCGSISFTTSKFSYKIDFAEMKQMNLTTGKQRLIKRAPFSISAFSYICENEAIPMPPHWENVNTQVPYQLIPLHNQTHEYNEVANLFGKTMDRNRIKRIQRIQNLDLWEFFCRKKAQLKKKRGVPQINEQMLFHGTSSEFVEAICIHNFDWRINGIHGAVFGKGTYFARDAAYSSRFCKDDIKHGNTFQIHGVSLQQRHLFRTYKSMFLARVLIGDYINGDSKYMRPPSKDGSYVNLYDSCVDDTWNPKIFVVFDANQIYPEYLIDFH", "experiment": "Inhibition of N-terminal His-tagged full length human PARP11 expressed in Escherichia coli BL21 (DE3) preincubated with 6-a-NAD+ for 5 to 10 mins followed by enzyme addition and measured after 60 mins using NAD+ as substrate byHRP based chemiluminescence assay", "in_short": "as §1"}, "[5]": {"target": "T2, Protein mono-ADP-ribosyltransferase PARP15 (Homo sapiens, UniProt Q460N3)", "T2 sequence (Q460N3 whole entry)": "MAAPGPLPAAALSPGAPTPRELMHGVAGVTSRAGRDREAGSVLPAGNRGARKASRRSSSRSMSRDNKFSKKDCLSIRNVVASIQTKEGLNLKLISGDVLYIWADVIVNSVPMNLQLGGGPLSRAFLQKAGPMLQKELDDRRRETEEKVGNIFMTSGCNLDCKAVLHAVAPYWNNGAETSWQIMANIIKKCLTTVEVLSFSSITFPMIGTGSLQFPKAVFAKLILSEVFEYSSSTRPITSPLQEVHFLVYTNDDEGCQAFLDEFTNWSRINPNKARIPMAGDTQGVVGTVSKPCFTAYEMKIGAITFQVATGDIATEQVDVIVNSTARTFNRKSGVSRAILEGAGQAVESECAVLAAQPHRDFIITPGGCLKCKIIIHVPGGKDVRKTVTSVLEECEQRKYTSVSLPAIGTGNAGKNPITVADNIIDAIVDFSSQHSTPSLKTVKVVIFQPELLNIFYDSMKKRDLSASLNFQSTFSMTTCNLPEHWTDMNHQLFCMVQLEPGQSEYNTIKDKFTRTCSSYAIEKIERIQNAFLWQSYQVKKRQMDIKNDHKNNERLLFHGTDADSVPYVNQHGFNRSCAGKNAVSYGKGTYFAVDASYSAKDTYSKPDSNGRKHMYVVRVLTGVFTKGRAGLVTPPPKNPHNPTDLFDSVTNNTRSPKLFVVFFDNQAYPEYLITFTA", "experiment": "Inhibition of N-terminal His-tagged human PARP15 catalytic domain expressed in Escherichia coli BL21 (DE3) preincubated with 6-a-NAD+ for 5 to 10 mins followed by enzyme addition and measured after 60 mins using NAD+ as substrate byHRP based chemiluminescence assay", "in_short": "as §1"}}, "data": [{"smiles": "Cc1cc(I)cc2c(=O)[nH]c(CSc3ncccn3)nc12", "values": [{"measurement": "IC50", "setting": "[1]", "result": 2700, "unit": "nM"}]}, {"smiles": "Cc1cc(C)c2nc(CSc3ncccn3)[nH]c(=O)c2c1", "values": [{"measurement": "IC50", "setting": "[1]", "result": 500, "unit": "nM"}, {"measurement": "IC50", "setting": "[2]", "result": 100, "unit": "nM"}]}, {"smiles": "Cc1cc(I)cc2c(=O)[nH]c(CSc3ccc(C(=O)O)cc3)nc12", "values": [{"measurement": "IC50", "setting": "[1]", "result": 800, "unit": "nM"}]}, {"smiles": "Cc1cc(Br)cc2c(=O)[nH]c(CSc3ncccn3)nc12", "values": [{"measurement": "IC50", "setting": "[1]", "result": 800, "unit": "nM"}, {"measurement": "IC50", "setting": "[2]", "result": 2500, "unit": "nM"}, {"measurement": "IC50", "setting": "[3]", "result": 2000, "unit": "nM"}]}, {"smiles": "Cc1cc(Br)cc2c(=O)[nH]c(CSc3ccc(C(=O)O)cc3)nc12", "values": [{"measurement": "IC50", "setting": "[1]", "result": 1900, "unit": "nM"}]}, {"smiles": "Cc1cccc2c(=O)[nH]c(CSc3ncccn3)nc12", "values": [{"measurement": "IC50", "setting": "[4]", "result": 200, "unit": "nM"}, {"measurement": "IC50", "setting": "[3]", "result": 800, "unit": "nM"}]}, {"smiles": "CC#Cc1cc(C)c2nc(CSc3ncccn3)[nH]c(=O)c2c1", "values": [{"measurement": "IC50", "setting": "[5]", "result": 3300, "unit": "nM"}]}]}
